{
  "source": "ChEMBL document CHEMBL1127322",
  "about": "“Selective protection and relative importance of the carboxylic acid groups of zaragozic acid A for squalene synthase inhibition” (J Med Chem, 1994)",
  "key": {"[1]": {"test_system": "Mus musculus", "assay": "Tested in vivo for inhibition at a dose of 40 mg/kg, p.o. in oral mouse assay; Not active", "type": "functional, organism-based", "parameters": "dose 40 mg/kg", "how_it_was_run": "(§1)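 Mice (22.5–27.5 g, six per group) received compound orally as a suspension in 5% emulphor. After 30 min they were given [5-³H]-mevalonolactone sc (0.5 μCi/animal) and were killed 30 min later. Livers were saponified and extracted with petroleum ether, and nonsaponifiable dpm was counted. Inhibition was calculated against incorporation in control animals.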"}, "[2]": {"test_system": "Mus musculus", "assay": "Tested in vivo for inhibition at a dose of 40 mg/kg, p.o. in oral mouse assay", "type": "functional", "how_it_was_run": "as §1"}, "[3]": {"test_system": "Mus musculus", "assay": "Tested in vivo for inhibition at a dose of 24 mg/kg, p.o. in oral mouse assay", "type": "functional", "how_it_was_run": "as §1"}, "[4]": {"test_system": "Mus musculus", "assay": "Effective dose required for 50 percent inhibition of mouse liver squalene synthase at a dose of 40 mg/kg, po"}},
  "note": "Activity calls are given as the source filed them. No cut-off for these calls is given here.",
  "data": [
    {"smiles": "C=C(CCC12OC(C(=O)OCCC(C)C)C(O)(C(=O)O)C(C(=O)OC)(O1)[C@@H](OC(=O)/C=C/[C@@H](C)C[C@@H](C)CC)[C@H]2O)C(OC(C)=O)[C@H](C)Cc1ccccc1", "note": "(some centres undefined)", "values": [
      {"measurement": "inhibition", "setting": "[1]", "value": "inactive"}
    ]},
    {"smiles": "C=C(CCC12OC(C(=O)O)C(O)(C(=O)O)C(C(=O)O)(O1)[C@@H](OC(=O)/C=C/[C@@H](C)C[C@@H](C)CC)[C@H]2O)C(OC(C)=O)[C@H](C)Cc1ccccc1", "note": "(some centres undefined)", "values": [
      {"measurement": "inhibition in vivo at 40 mg/kg", "setting": "[2]", "value": 11, "unit": "%"}
    ]},
    {"smiles": "C=C(CCC12OC(C(=O)O)C(O)(C(=O)OC)C(C(=O)O)(O1)[C@@H](OC(=O)/C=C/[C@@H](C)C[C@@H](C)CC)[C@H]2O)C(OC(C)=O)[C@H](C)Cc1ccccc1", "note": "(some centres undefined)", "values": [
      {"measurement": "inhibition in vivo at 40 mg/kg", "setting": "[2]", "value": 43, "unit": "%"}
    ]},
    {"smiles": "C=C(CCC12OC(C(=O)OCc3ccccc3)C(O)(C(=O)O)C(C(=O)O)(O1)[C@@H](OC(=O)/C=C/[C@@H](C)C[C@@H](C)CC)[C@H]2O)C(OC(C)=O)[C@H](C)Cc1ccccc1", "note": "(some centres undefined)", "values": [
      {"measurement": "inhibition in vivo at 24 mg/kg", "setting": "[3]", "value": 36, "unit": "%"}
    ]},
    {"smiles": "C=C(CCC12OC(C(=O)OCCC(C)C)C(O)(C(=O)O)C(C(=O)O)(O1)[C@@H](OC(=O)/C=C/[C@@H](C)C[C@@H](C)CC)[C@H]2O)C(OC(C)=O)[C@H](C)Cc1ccccc1", "note": "(some centres undefined)", "values": [
      {"measurement": "inhibition in vivo at 40 mg/kg", "setting": "[2]", "value": 62, "unit": "%"}
    ]},
    {"smiles": "C=C(CCC12OC(C(=O)OC)C(O)(C(=O)O)C(C(=O)O)(O1)[C@@H](OC(=O)/C=C/[C@@H](C)C[C@@H](C)CC)[C@H]2O)C(OC(C)=O)[C@H](C)Cc1ccccc1", "note": "(some centres undefined)", "values": [
      {"measurement": "inhibition in vivo at 24 mg/kg", "setting": "[3]", "value": 32, "unit": "%"}
    ]},
    {"smiles": "C=C(CCC12OC(C(=O)OCCC(C)C)C(O)(C(=O)OC)C(C(=O)O)(O1)[C@@H](OC(=O)/C=C/[C@@H](C)C[C@@H](C)CC)[C@H]2O)C(OC(C)=O)[C@H](C)Cc1ccccc1", "note": "(some centres undefined)", "values": [
      {"measurement": "ED50", "setting": "[4]", "value": 18, "unit": "mg/kg"}
    ]},
    {"smiles": "C=C(CCC12OC(C(=O)O)C(O)(C(=O)OC)C(C(=O)OC)(O1)[C@@H](OC(=O)/C=C/[C@@H](C)C[C@@H](C)CC)[C@H]2O)C(OC(C)=O)[C@H](C)Cc1ccccc1", "note": "(some centres undefined)", "values": [
      {"measurement": "inhibition", "setting": "[1]", "value": "inactive"}
    ]},
    {"smiles": "C=C(CCC12OC(C(=O)O)C(O)(C(=O)O)C(C(=O)OC)(O1)[C@@H](OC(=O)/C=C/[C@@H](C)C[C@@H](C)CC)[C@H]2O)C(OC(C)=O)[C@H](C)Cc1ccccc1", "note": "(some centres undefined)", "values": [
      {"measurement": "inhibition", "setting": "[1]", "value": "inactive"}
    ]}
  ]
}
